Laboratory results as given in ChEMBL document CHEMBL3399994, “Improving both aqueous solubility and anti-cancer activity by assessing progressive lead optimization libraries” (Bioorg Med Chem Lett, 2015).
Converted amounts (≈) assume the structure as drawn.

What was measured:
[1] = Cytotoxicity against human NHFB cells assessed as cell viability at 10 uM after 48 hrs by SRB assay; type: cell-based; settings: read-out: Activity
In short: (§1)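 Single-concentration screen at 10 µM in normal human fibroblasts, NSCLC H460 cells and their drug-resistant H460_TaxR variant. Viability was read out by sulforhodamine B (SRB) staining and expressed relative to DMSO-treated cells, set as 100%.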

[2] = Cytotoxicity against human NHFB cells after 48 hrs by SRB assay; type: cell-based
[3] = Cytotoxicity against human H460/TaxR cells after 48 hrs by SRB assay; type: functional, cell-based
[4] = Cytotoxicity against human H460/TaxR cells assessed as cell viability at 10 uM after 48 hrs by SRB assay; type: functional; settings: read-out: Activity; in short: as §1
[5] = Cytotoxicity against human H460 cells assessed as cell viability at 10 uM after 48 hrs by SRB assay; type: functional; settings: NCI-H460, 48 h, read-out: Activity; in short: as §1
[6] = Solubility in pH 7.4 buffer after 18 hrs by UV spectroscopy based microSol assay; type: physicochemical; settings: for solubility: buffer, pH 7.4, 18 h; for solubility at 18 h: pH 7.4 buffer, pH 7.4
[7] = Cytotoxicity against human H460 cells after 48 hrs by SRB assay; type: functional, cell-based; settings: NCI-H460, 48 h

SMILES | viability at 48 h, 10 µM [1] | EC50 [2] | EC50 [3] | viability at 10 µM [4] | viability at 10 µM [5] | solubility [6] | EC50 [7] | solubility at 18 h [6]
CN(C)c1ccc(/C=C2/SC(=Nc3ccccc3)NC2=O)cc1 | 68.3% | > 100 µM | 0.98 µM | 29.4% | 19.8% | 0.1 µg/mL (≈ 0.309 µM) | 0.72 µM | –
CN(C)c1ccc(/C=C2/SC(=Nc3ccc(O)cc3)NC2=O)cc1 | 96.5% | – | – | 47.9% | 94.4% | – | – | 0.01 µg/mL (≈ 0.0295 µM)
Cc1ccccc1/N=C1\NC(=O)/C(=C\c2ccc(N(C)C)cc2)S1 | 86.5% | – | – | 41% | 17.6% | – | – | 0.27 µg/mL (≈ 0.8 µM)
CN(C)c1ccc(/C=C2/SC(=Nc3ccccc3Cl)NC2=O)cc1 | > 100% | – | – | 39.3% | 8.82% | – | – | 0.02 µg/mL (≈ 0.0559 µM)
O=C1N=C(Nc2ccccc2)S/C1=C/c1ccc(N2CCNCC2)cc1 | 97% | > 100 µM | > 100 µM | 89.3% | > 100% | 1.68 µg/mL (≈ 4.61 µM) | > 100 µM | –
CCN(CC)c1ccc(/C=C2/SC(Nc3ccccc3)=NC2=O)cc1 | 96.9% | > 100 µM | 9.9 µM | 30.1% | 19.5% | 0.1 µg/mL (≈ 0.285 µM) | 6.9 µM | –
O=C1N=C(Nc2ccccc2)S/C1=C/c1ccc(N2CCOCC2)cc1 | 97.4% | > 100 µM | > 100 µM | 77.5% | 96.1% | 0.1 µg/mL (≈ 0.274 µM) | > 100 µM | –
CN1CCN(c2ccc(/C=C3/SC(Nc4ccccc4)=NC3=O)cc2)CC1 | 93.8% | 6.4 µM | 2.5 µM | 11.3% | 13.9% | 0.35 µg/mL (≈ 0.925 µM) | 1.4 µM | –
CCN(CC)c1ccc(/C=C2/SC(Nc3ccc(O)cc3)=NC2=O)cc1 | 93.7% | – | – | 48.2% | 94.3% | – | – | –
O=C1N=C(Nc2ccc(O)cc2)S/C1=C/c1ccc(N2CCOCC2)cc1 | 92.8% | – | – | > 100% | 88.9% | – | – | 0.19 µg/mL (≈ 0.498 µM)
CN1CCN(c2ccc(/C=C3/SC(Nc4ccc(O)cc4)=NC3=O)cc2)CC1 | 94.3% | – | – | > 100% | > 100% | – | – | 0.01 µg/mL (≈ 0.0253 µM)
O=C1N=C(Nc2ccc(O)cc2)S/C1=C/c1ccc(N2CCNCC2)cc1 | 98.9% | – | – | 85.5% | 83.9% | – | – | 13.9 µg/mL (≈ 36.5 µM)
CCN(CC)c1ccc(/C=C2/SC(Nc3ccccc3Cl)=NC2=O)cc1 | 85% | – | – | 29.5% | 25.1% | – | – | 0.01 µg/mL (≈ 0.0259 µM)
O=C1N=C(Nc2ccccc2Cl)S/C1=C/c1ccc(N2CCOCC2)cc1 | 94.2% | – | – | 41.4% | 48.2% | – | – | 0.05 µg/mL (≈ 0.125 µM)
CN1CCN(c2ccc(/C=C3/SC(Nc4ccccc4Cl)=NC3=O)cc2)CC1 | 96% | – | – | 52.7% | 98.2% | – | – | 0.43 µg/mL (≈ 1.04 µM)
O=C1N=C(Nc2ccccc2Cl)S/C1=C/c1ccc(N2CCNCC2)cc1 | 99.3% | – | – | 77.4% | 98.1% | – | – | 0.14 µg/mL (≈ 0.351 µM)
CN(C)c1ccc(/C=C2/SC(Nc3ccc(Oc4ccccc4)cc3)=NC2=O)cc1 | 100% | – | – | 88.2% | > 100% | – | – | 0.01 µg/mL (≈ 0.0241 µM)
CCN(CC)c1ccc(/C=C2/SC(Nc3ccc(Oc4ccccc4)cc3)=NC2=O)cc1 | > 100% | – | – | 64.6% | > 100% | – | – | –
O=C1N=C(Nc2ccc(Oc3ccccc3)cc2)S/C1=C/c1ccc(N2CCOCC2)cc1 | 98% | – | – | 46.8% | 72.6% | – | – | 0.1 µg/mL (≈ 0.219 µM)

SMILES | viability at 48 h, 10 µM [1] | EC50 [2] | EC50 [3] | viability at 10 µM [4] | viability at 10 µM [5] | solubility [6] | EC50 [7] | solubility at 18 h [6]
CN1CCN(c2ccc(/C=C3/SC(Nc4ccc(Oc5ccccc5)cc4)=NC3=O)cc2)CC1 | 90.9% | – | – | 49.8% | 46.7% | – | – | 0.1 µg/mL (≈ 0.212 µM)
O=C1N=C(Nc2ccc(Oc3ccccc3)cc2)S/C1=C/c1ccc(N2CCNCC2)cc1 | 82.9% | – | – | 45.4% | 49.3% | – | – | 0.1 µg/mL (≈ 0.219 µM)
CCN(CC)c1ccc(/C=C2/SC(Nc3ccccc3C)=NC2=O)cc1 | 80.6% | – | – | 24.6% | 8.3% | – | – | 0.2 µg/mL (≈ 0.547 µM)
Cc1ccccc1NC1=NC(=O)/C(=C\c2ccc(N3CCOCC3)cc2)S1 | 80.8% | – | – | 70.2% | 43.8% | – | – | 0.78 µg/mL (≈ 2.06 µM)
Cc1ccccc1NC1=NC(=O)/C(=C\c2ccc(N3CCN(C)CC3)cc2)S1 | 80.2% | – | – | 34.3% | 88.6% | – | – | 0.89 µg/mL (≈ 2.27 µM)
Cc1ccccc1NC1=NC(=O)/C(=C\c2ccc(N3CCNCC3)cc2)S1 | 62.8% | – | – | 50.1% | 65.1% | – | – | 3.83 µg/mL (≈ 10.1 µM)
CN(C)c1ccc(/C=C2/SC(N(c3ccccc3)c3ccccc3)=NC2=O)cc1 | – | > 100 µM | > 100 µM | – | – | – | > 100 µM | –
CCN(CC)c1ccc(/C=C2/SC(N(c3ccccc3)c3ccccc3)=NC2=O)cc1 | – | > 100 µM | > 100 µM | – | – | 0.01 µg/mL (≈ 0.0234 µM) | > 100 µM | –
O=C1N=C(N(c2ccccc2)c2ccccc2)S/C1=C/c1ccc(N2CCOCC2)cc1 | – | > 100 µM | > 100 µM | – | – | 0.01 µg/mL (≈ 0.0226 µM) | > 100 µM | –
CN1CCN(c2ccc(/C=C3/SC(N(c4ccccc4)c4ccccc4)=NC3=O)cc2)CC1 | – | > 100 µM | > 100 µM | – | – | 0.11 µg/mL (≈ 0.242 µM) | > 100 µM | –
O=C1N=C(N(c2ccccc2)c2ccccc2)S/C1=C/c1ccc(N2CCNCC2)cc1 | – | > 100 µM | > 100 µM | – | – | 0.15 µg/mL (≈ 0.34 µM) | > 100 µM | –
CN(C)c1ccc(/C=C2/SC(N(C)c3ccccc3)=NC2=O)cc1 | – | > 100 µM | 0.16 µM | – | – | 0.5 µg/mL (≈ 1.48 µM) | 0.08 µM | –
CCN(CC)c1ccc(/C=C2/SC(N(C)c3ccccc3)=NC2=O)cc1 | – | > 100 µM | 0.43 µM | – | – | 0.01 µg/mL (≈ 0.0274 µM) | 0.28 µM | –
CN(C1=NC(=O)/C(=C\c2ccc(N3CCOCC3)cc2)S1)c1ccccc1 | – | > 100 µM | 2.9 µM | – | – | 5.06 µg/mL (≈ 13.3 µM) | 8.9 µM | –
CN1CCN(c2ccc(/C=C3/SC(N(C)c4ccccc4)=NC3=O)cc2)CC1 | – | > 100 µM | > 100 µM | – | – | 18.91 µg/mL (≈ 48.2 µM) | > 100 µM | –
CN(C1=NC(=O)/C(=C\c2ccc(N3CCNCC3)cc2)S1)c1ccccc1 | – | > 100 µM | > 100 µM | – | – | 3.89 µg/mL (≈ 10.3 µM) | > 100 µM | –
CCCSc1ccc2nc(NC(=O)OC)[nH]c2c1 [ALBENDAZOLE] | – | – | – | – | – | – | – | 2.3 µg/mL (≈ 8.67 µM)
NC(=O)N1c2ccccc2C=Cc2ccccc21 [CARBAMAZEPINE] | – | – | – | – | – | 22 µg/mL (≈ 93.1 µM) | – | –
CNC(=C[N+](=O)[O-])NCCSCc1ccc(CN(C)C)o1 [RANITIDINE] | – | – | – | – | – | 33.7 µg/mL (≈ 107 µM) | – | –
